Legend:
[1] = system: HCT-116; assay: Antiproliferative activity against human HCT116 cells after 72 hrs by MTT assay; type: functional, cell-based; details: HCT-116, 72 h
Method in brief: (§1)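 Cells grown to log phase in RPMI 1640 with 10% FBS, seeded at 2×10^4 cells/mL and incubated 24 h at 37 °C, 5% CO2. Compounds added, then 72 h at 37 °C. MTT (5 mg/mL stock) for 4 h, formazan dissolved in DMSO, absorbance read at 570 nm. Triplicate wells per concentration, three independent experiments. IC50 is the concentration giving 50% growth inhibition versus untreated control, reported as mean ± S.E.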

[2] = system: MGC-803; assay: Antiproliferative activity against human MGC803 cells after 72 hrs by MTT assay; type: functional, cell-based; details: MGC-803, 72 h; method in brief: as §1
[3] = system: Huh-7; assay: Antiproliferative activity against human HuH7 cells after 72 hrs by MTT assay; type: functional, cell-based; details: Huh-7, 72 h; method in brief: as §1
[4] = system: MGC-803; assay: Potency index, ratio of 5-Fluorouracil IC50 to compound IC50 for antiproliferative activity against human MGC803 cells; type: functional
[5] = system: HCT-116; assay: Potency index, ratio of 5-Fluorouracil IC50 to compound IC50 for antiproliferative activity against human HCT116 cells; type: functional

Row | Compound | IC50 [1] [µM] | IC50 [2] [µM] | IC50 [3] [µM] | Ratio IC50 [4] | Ratio IC50 [5]
1 | CC(=O)c1sc(N/N=C2/C=C(Nc3ccc(C)cc3)C(Nc3ccc(C)cc3)=NC2=O)nc1C | 52.7 | 75.5 | 72 | – | –
2 | CC(=O)c1sc(N/N=C2/C=C(Nc3ccc(Br)cc3)C(Nc3ccc(Br)cc3)=NC2=O)nc1C | 13.2 | 9.12 | 17.9 | – | –
3 | CC(=O)c1sc(N/N=C2/C=C(Nc3cccc(Cl)c3)C(Nc3cccc(Cl)c3)=NC2=O)nc1C | 10.6 | 5.18 | > 128 | – | –
4 | CC(=O)c1sc(N/N=C2/C=C(Nc3ccccc3Cl)C(Nc3ccccc3Cl)=NC2=O)nc1C | 8.17 | 3.15 | 21.5 | 8.1 | 1.4
5 | COc1cccc(NC2=C/C(=N/Nc3nc(C)c(C(C)=O)s3)C(=O)N=C2Nc2cccc(OC)c2)c1 | > 128 | > 128 | > 128 | – | –
6 | CC(=O)c1sc(N/N=C2/C=C(Nc3ccccc3)C(Nc3ccccc3)=NC2=O)nc1C | 25.3 | 13.5 | 19.1 | – | –
7 | COc1ccc(NC2=C/C(=N/Nc3nc(C)c(C(C)=O)s3)C(=O)N=C2Nc2ccc(OC)cc2)cc1 | > 128 | 82.6 | > 128 | – | –
8 | CC(=O)c1sc(N/N=C2/C=C(Nc3cccc(Br)c3)C(Nc3cccc(Br)c3)=NC2=O)nc1C | 22.2 | 21.6 | > 128 | – | –
9 | CC(=O)c1sc(N/N=C2/C=C(Nc3ccccc3C)C(Nc3ccccc3C)=NC2=O)nc1C | > 128 | 45 | > 128 | – | –
10 | COc1ccccc1NC1=C/C(=N/Nc2nc(C)c(C(C)=O)s2)C(=O)N=C1Nc1ccccc1OC | 85.4 | 51.1 | 20.6 | – | –
11 | CC(=O)c1sc(N/N=C2/C=C(Nc3ccc(Cl)cc3)C(Nc3ccc(Cl)cc3)=NC2=O)nc1C | 8.28 | 8.56 | > 128 | – | –
12 | CC(=O)c1sc(N/N=C2/C=C(Nc3cccc(F)c3)C(Nc3cccc(F)c3)=NC2=O)nc1C | 22.8 | 21.4 | 58.8 | – | –
13 | CC(=O)c1sc(N/N=C2/C=C(Nc3cccc(C)c3)C(Nc3cccc(C)c3)=NC2=O)nc1C | > 128 | > 128 | > 128 | – | –
14 | O=c1[nH]cc(F)c(=O)[nH]1 [FLUOROURACIL] | 11.3 | 25.5 | 5.63 | – | –

— ChEMBL document CHEMBL4251636, “Design, synthesis and biological evaluations of novel pyridone-thiazole hybrid molecules as antitumor agents” (Eur J Med Chem, 2018)
